Assay results gathered from unrelated publications.
Lines come from different studies, so protocols differ.

SMILES | target or system | test | system | setting | quantity | value
Cc1c2ccncc2c(C)c2c1[nH]c1ccccc12 | Caco-2 | cell growth or viability, SRB |  | 72 h | GI50 | 4.91 µM
COc1ccc(Nc2nn3c(-c4ccccc4)ccnc3c2C(=O)Nc2ccccc2)cc1 | Caco-2 | cell growth or viability, MTT |  | 25 µg/mL, 48 h, serum-free | viability | 56.6%
C[C@@H]1CN2c3c(cc4c(N5C(=O)OC[C@@H]5C)noc4c3F)CC3(C(=O)NC(=O)NC3=O)[C@H]2[C@H](C)O1 | Klebsiella pneumoniae | microbial growth, broth dilution | ATCC10031 |  | MIC | 0.25 µg/mL
COc1ccc(-c2c(-c3ccc(C#N)c(F)c3)nc(N3CCC(N)CC3)n(C)c2=O)cc1F | TC-32 | cell growth or viability, resazurin |  |  | IC50 | 36 µM
O=c1ccc2nc3ccc(OCc4ccc([N+](=O)[O-])o4)cc3oc-2c1 | Klebsiella pneumoniae | microbial growth |  | 24 h | MIC | > 32 µg/mL
Oc1c(Br)cc(Br)cc1-c1[nH]c(Br)c(Br)c1Br | Streptococcus pneumoniae | microbial growth | ATCC49619 |  | MIC | 0.04 µM
O=c1ccc2nc3ccc(O)cc3oc-2c1 | Klebsiella pneumoniae | microbial growth |  | 24 h | MIC | > 32 µg/mL
N.N.[Cl][Pt][Cl] | A2780 | cell growth or viability, MTT |  |  | IC50 | 0.31 µM
Oc1c(Cl)cc(Cl)cc1-c1[nH]c(Cl)c(Cl)c1Cl | Streptococcus pneumoniae | microbial growth | ATCC49619 |  | MIC | 0.13 µM
